Measured values from ChEMBL document CHEMBL1157014, “Synthesis, characterization and biological evaluation of some thiourea derivatives bearing benzothiazole moiety as potential antimicrobial and anticancer agents” (Eur J Med Chem, 2010).
≈ marks a conversion by molar mass, not a printed value.

tested on: Staphylococcus aureus; test: Antibacterial activity against Staphylococcus aureus ATCC 29213 after 24 hrs by browth microdilution assay; format: functional; settings: ATCC 29213, 24 h
Outline: (§1)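 Broth microdilution per CLSI. Colonies suspended in 0.9% saline and adjusted to McFarland 0.5. Compounds dissolved in DMSO, diluted with distilled water to 100, 50, 25, 12.5, 6.25 and 3.125 µg/ml, with DMSO as negative control. Gentamycin (Gram-negative) and amikacin (Gram-positive) served as reference drugs. Incubation at 37 °C for 24 h. MIC taken as the lowest concentration preventing visible growth.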

MIC [mg/L]	Structure (SMILES)
25 (≈ 69.8 µM)	O=C(NC(=S)Nc1nc2cc([N+](=O)[O-])ccc2s1)c1ccccc1
50 (≈ 152 µM)	Nc1ccc2sc(NC(=S)NC(=O)c3ccccc3)nc2c1

The next lines start with the compound.

Structure (SMILES)	MIC [mg/L]
O=C(NC(=S)Nc1nc2cc([N+](=O)[O-])ccc2s1)c1ccc([N+](=O)[O-])cc1	50 (≈ 124 µM)
CCCC(=O)NC(=S)Nc1nc2cc(N)ccc2s1	50 (≈ 170 µM)
CCCC(=O)NC(=S)Nc1nc2cc([N+](=O)[O-])ccc2s1	50 (≈ 154 µM)

tested on: Pichia kudriavzevii; test: Antifungal activity against Candida krusei ATCC 6268 after 48 hrs by browth microdilution assay; format: functional; settings: ATCC 6268, 48 h
Outline: (§2)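 Yeast colonies suspended in 0.9% saline and adjusted to McFarland 0.5, then tested by CLSI broth microdilution. Compounds in DMSO, diluted with distilled water to 3.125–100 µg/ml, with DMSO as negative control and nystatin as reference. Incubation at 37 °C, read after 48 h. MIC is the lowest concentration with no visible growth.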

MIC [mg/L]	Structure (SMILES)
50 (≈ 140 µM)	O=C(NC(=S)Nc1nc2cc([N+](=O)[O-])ccc2s1)c1ccccc1
25 (≈ 76.1 µM)	Nc1ccc2sc(NC(=S)NC(=O)c3ccccc3)nc2c1

Continued, compound first:

Structure (SMILES)	MIC [mg/L]
O=C(NC(=S)Nc1nc2cc([N+](=O)[O-])ccc2s1)c1ccc([N+](=O)[O-])cc1	25 (≈ 62 µM)
CCCC(=O)NC(=S)Nc1nc2cc(N)ccc2s1	50 (≈ 170 µM)
CCCC(=O)NC(=S)Nc1nc2cc([N+](=O)[O-])ccc2s1	25 (≈ 77.1 µM)

tested on: Enterococcus faecalis; test: Antibacterial activity against Enterococcus faecalis ATCC 29212 after 24 hrs by browth microdilution assay; format: functional; settings: ATCC 29212, 24 h; outline: as §1

MIC [mg/L]	Structure (SMILES)
50 (≈ 140 µM)	O=C(NC(=S)Nc1nc2cc([N+](=O)[O-])ccc2s1)c1ccccc1
50 (≈ 152 µM)	Nc1ccc2sc(NC(=S)NC(=O)c3ccccc3)nc2c1

The next lines start with the compound.

Structure (SMILES)	MIC [mg/L]
O=C(NC(=S)Nc1nc2cc([N+](=O)[O-])ccc2s1)c1ccc([N+](=O)[O-])cc1	50 (≈ 124 µM)
CCCC(=O)NC(=S)Nc1nc2cc(N)ccc2s1	50 (≈ 170 µM)
CCCC(=O)NC(=S)Nc1nc2cc([N+](=O)[O-])ccc2s1	50 (≈ 154 µM)

tested on: Pseudomonas aeruginosa; test: Antibacterial activity against Pseudomonas aeruginosa ATCC 27853 after 24 hrs by browth microdilution assay; format: functional; settings: ATCC 27853, 24 h; outline: as §1

MIC [mg/L]	Structure (SMILES)
20 (≈ 55.8 µM)	O=C(NC(=S)Nc1nc2cc([N+](=O)[O-])ccc2s1)c1ccccc1
50 (≈ 152 µM)	Nc1ccc2sc(NC(=S)NC(=O)c3ccccc3)nc2c1

The remaining lines, values behind:

Structure (SMILES)	MIC [mg/L]
O=C(NC(=S)Nc1nc2cc([N+](=O)[O-])ccc2s1)c1ccc([N+](=O)[O-])cc1	50 (≈ 124 µM)
CCCC(=O)NC(=S)Nc1nc2cc([N+](=O)[O-])ccc2s1	20 (≈ 61.7 µM)

tested on: Candida tropicalis; test: Antifungal activity against Candida tropicalis ATCC 20336 after 48 hrs by browth microdilution assay; format: functional; settings: ATCC 20336, 48 h; outline: as §2

MIC [mg/L]	Structure (SMILES)
50 (≈ 140 µM)	O=C(NC(=S)Nc1nc2cc([N+](=O)[O-])ccc2s1)c1ccccc1
50 (≈ 152 µM)	Nc1ccc2sc(NC(=S)NC(=O)c3ccccc3)nc2c1

Second part, the compound before the results:

Structure (SMILES)	MIC [mg/L]
O=C(NC(=S)Nc1nc2cc([N+](=O)[O-])ccc2s1)c1ccc([N+](=O)[O-])cc1	25 (≈ 62 µM)
CCCC(=O)NC(=S)Nc1nc2cc(N)ccc2s1	50 (≈ 170 µM)
CCCC(=O)NC(=S)Nc1nc2cc([N+](=O)[O-])ccc2s1	50 (≈ 154 µM)

tested on: Escherichia coli; test: microbe, parasite or virus in culture; settings: ATCC 25922, 24 h

MIC [mg/L]	Structure (SMILES)
20 (≈ 55.8 µM)	O=C(NC(=S)Nc1nc2cc([N+](=O)[O-])ccc2s1)c1ccccc1
50 (≈ 152 µM)	Nc1ccc2sc(NC(=S)NC(=O)c3ccccc3)nc2c1
50 (≈ 124 µM)	O=C(NC(=S)Nc1nc2cc([N+](=O)[O-])ccc2s1)c1ccc([N+](=O)[O-])cc1

tested on: HeLa; test: Cytotoxicity against human HeLa after 24 hrs by MTT assay; format: functional, cell-based; settings: not given
Outline: (§3)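 Cells grown in MEM with 10% FBS and 1% glutamine at 5% CO2, seeded at 1.0×10^4 cells. Exposed to compounds at 1–100 µM in medium containing 0.1% DMSO for 24 h at 37 °C. MTT (1 mg/ml) added for 5 h at 37 °C, then DMSO added and absorbance read at 540 nm. Run in triplicate; IC50 determined.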

Structure (SMILES)	IC50 [µM]
O=C(NC(=S)Nc1nc2cc([N+](=O)[O-])ccc2s1)c1ccccc1	75.1
Nc1ccc2sc(NC(=S)NC(=O)c3ccccc3)nc2c1	70.1
O=C(NC(=S)Nc1nc2cc([N+](=O)[O-])ccc2s1)c1ccc([N+](=O)[O-])cc1	68.5

tested on: Proteus vulgaris; test: Antibacterial activity against Proteus vulgaris ATCC 13315 after 24 hrs by browth microdilution assay; format: functional; settings: ATCC 13315, 24 h; outline: as §1

MIC [mg/L]	Structure (SMILES)
15 (≈ 41.9 µM)	O=C(NC(=S)Nc1nc2cc([N+](=O)[O-])ccc2s1)c1ccccc1
50 (≈ 152 µM)	Nc1ccc2sc(NC(=S)NC(=O)c3ccccc3)nc2c1

Continued, compound first:

Structure (SMILES)	MIC [mg/L]
O=C(NC(=S)Nc1nc2cc([N+](=O)[O-])ccc2s1)c1ccc([N+](=O)[O-])cc1	25 (≈ 62 µM)
CCCC(=O)NC(=S)Nc1nc2cc([N+](=O)[O-])ccc2s1	20 (≈ 61.7 µM)

tested on: Nakaseomyces glabratus; test: Antifungal activity against Candida glabrata ATCC 32554 after 48 hrs by browth microdilution assay; format: functional; settings: ATCC 32554, 48 h; outline: as §2

MIC [mg/L]	Structure (SMILES)
15 (≈ 41.9 µM)	O=C(NC(=S)Nc1nc2cc([N+](=O)[O-])ccc2s1)c1ccccc1
25 (≈ 76.1 µM)	Nc1ccc2sc(NC(=S)NC(=O)c3ccccc3)nc2c1

Further lines, the compound ahead of its results:

Structure (SMILES)	MIC [mg/L]
O=C(NC(=S)Nc1nc2cc([N+](=O)[O-])ccc2s1)c1ccc([N+](=O)[O-])cc1	25 (≈ 62 µM)
CCCC(=O)NC(=S)Nc1nc2cc(N)ccc2s1	50 (≈ 170 µM)
CCCC(=O)NC(=S)Nc1nc2cc([N+](=O)[O-])ccc2s1	25 (≈ 77.1 µM)

tested on: Candida albicans; test: Antifungal activity against Candida albicans ATCC 90028 after 48 hrs by browth microdilution assay; format: functional; settings: ATCC 90028, 48 h; outline: as §2

MIC [mg/L]	Structure (SMILES)
25 (≈ 69.8 µM)	O=C(NC(=S)Nc1nc2cc([N+](=O)[O-])ccc2s1)c1ccccc1
25 (≈ 76.1 µM)	Nc1ccc2sc(NC(=S)NC(=O)c3ccccc3)nc2c1

The next lines start with the compound.

Structure (SMILES)	MIC [mg/L]
O=C(NC(=S)Nc1nc2cc([N+](=O)[O-])ccc2s1)c1ccc([N+](=O)[O-])cc1	25 (≈ 62 µM)
CCCC(=O)NC(=S)Nc1nc2cc(N)ccc2s1	20 (≈ 67.9 µM)
CCCC(=O)NC(=S)Nc1nc2cc([N+](=O)[O-])ccc2s1	20 (≈ 61.7 µM)

tested on: Enterobacter cloacae; test: Antibacterial activity against Enterobacter cloacae ATCC 13047 after 24 hrs by browth microdilution assay; format: functional; settings: ATCC 13047, 24 h; outline: as §1

MIC [mg/L]	Structure (SMILES)
25 (≈ 69.8 µM)	O=C(NC(=S)Nc1nc2cc([N+](=O)[O-])ccc2s1)c1ccccc1
50 (≈ 152 µM)	Nc1ccc2sc(NC(=S)NC(=O)c3ccccc3)nc2c1

The remaining lines, values behind:

Structure (SMILES)	MIC [mg/L]
O=C(NC(=S)Nc1nc2cc([N+](=O)[O-])ccc2s1)c1ccc([N+](=O)[O-])cc1	25 (≈ 62 µM)
CCCC(=O)NC(=S)Nc1nc2cc([N+](=O)[O-])ccc2s1	20 (≈ 61.7 µM)

tested on: Staphylococcus aureus (ATCC 25923); test: Antibacterial activity against Staphylococcus aureus ATCC 25923 after 24 hrs by browth microdilution assay; settings: ATCC 25923, 24 h

MIC [mg/L]	Structure (SMILES)
15 (≈ 41.9 µM)	O=C(NC(=S)Nc1nc2cc([N+](=O)[O-])ccc2s1)c1ccccc1
50 (≈ 152 µM)	Nc1ccc2sc(NC(=S)NC(=O)c3ccccc3)nc2c1
50 (≈ 124 µM)	O=C(NC(=S)Nc1nc2cc([N+](=O)[O-])ccc2s1)c1ccc([N+](=O)[O-])cc1

tested on: MCF7; test: Cytotoxicity against human MCF7 after 24 hrs by MTT assay; format: functional, cell-based; settings: MCF7, 24 h; outline: as §3

Structure (SMILES)	IC50 [µM]
O=C(NC(=S)Nc1nc2cc([N+](=O)[O-])ccc2s1)c1ccccc1	41.6
Nc1ccc2sc(NC(=S)NC(=O)c3ccccc3)nc2c1	38.6
O=C(NC(=S)Nc1nc2cc([N+](=O)[O-])ccc2s1)c1ccc([N+](=O)[O-])cc1	35.2
CCCC(=O)NC(=S)Nc1nc2cc(N)ccc2s1	44.7
CCCC(=O)NC(=S)Nc1nc2cc([N+](=O)[O-])ccc2s1	> 100

tested on: Staphylococcus epidermidis; test: Antibacterial activity against Staphylococcus epidermidis ATCC 12228 after 24 hrs by browth microdilution assay; format: functional; settings: ATCC 12228, 24 h; outline: as §1

MIC [mg/L]	Structure (SMILES)
20 (≈ 55.8 µM)	O=C(NC(=S)Nc1nc2cc([N+](=O)[O-])ccc2s1)c1ccccc1
50 (≈ 152 µM)	Nc1ccc2sc(NC(=S)NC(=O)c3ccccc3)nc2c1

Continued, compound first:

Structure (SMILES)	MIC [mg/L]
O=C(NC(=S)Nc1nc2cc([N+](=O)[O-])ccc2s1)c1ccc([N+](=O)[O-])cc1	25 (≈ 62 µM)
CCCC(=O)NC(=S)Nc1nc2cc(N)ccc2s1	50 (≈ 170 µM)
CCCC(=O)NC(=S)Nc1nc2cc([N+](=O)[O-])ccc2s1	50 (≈ 154 µM)
